The values that follow come from article PMC9064604 (RSC Advances, 2019).

The test system of experiment [1] is A549 cells. Put plainly: Quantification of cellular uptake by LC-MS/MS. The class given is cell-based, human. In a few lines: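 A549 cells (1.2 × 10⁵/well) adhered overnight, then received 3 μM test compound. Medium was removed immediately or after 1, 3, 6, 12 or 24 h in the dark at 37 °C/5% CO₂. Cells were washed with PBS/1.5% DMSO, scraped into acetonitrile, sonicated and centrifuged. Extracts were quantified by LC-MS/MS against external standards (0.02–0.25 μM in A549 extract). Per-cell concentration assumed 1.7 pL cell volume; n = 4, mean ± SEM.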

Experiment [2] deals with murine melanoma B16-F10. Put plainly: Cell viability assay. The experiment is classed as cell-based. The settings on record: read-out: IC50 B16-F10, dark.
Experiment [3] relates to human alveolar adenocarcinoma A549. Put plainly: Cell viability assay. The class given is cell-based. The settings on record: A549, 72 h, read-out: IC50 A549, dark.
The test system of experiment [4] is human colorectal adenocarcinoma HT-29. Put plainly: Cell viability assay. The experiment is classed as cell-based. The settings on record: read-out: IC50 HT-29, dark.
Experiment [5] deals with human colon adenocarcinoma Caco-2. Put plainly: Cell viability assay. The experiment is classed as cell-based. As to conditions: Caco-2, 72 h, read-out: IC50 Caco-2, dark.
For experiment [6], the system named is triple negative human breast adenocarcinoma MDA-MB-231. Put plainly: Cell viability assay. The experiment is classed as cell-based. As to conditions: MDA-MB-231, 72 h, read-out: IC50 MDA-MB-231, dark.

Read-outs that look alike come from different tables or passages of the source.

As a reminder, the IC50 is the concentration at which inhibition is half-maximal. For the compound `Cc1cc(-c2ccccc2)c2ccc3c(-c4ccccc4)cc(C)nc3c2n1` [BC, bathocuproine], in experiment [1] (3 μM, A549, assuming average cell volume of 1.7 pL and homogeneous distribution), the “maximum cellular concentration per cell” value came to 2000 μM per cell. Also, the “time at which cellular uptake was optimal / plateaued” value in experiment [1] (A549, 3 μM) is on record as 3 h. In addition, the IC50 in experiment [2] (Mus musculus, B16-F10, 72 h) is > 100 µM; in experiment [3], > 100 µM; in experiment [4] (Homo sapiens, HT-29, 72 h), > 100 µM; in experiment [5] it was > 100 µM; in experiment [6] it was > 100 µM.
For the compound `N.N.[Cl][Pt][Cl]` [Cisplatin, cisplatin], the IC50 in experiment [2] (dark, 72 h, WST-1, mean ± SEM) was 7.7 ± 0.2 µM; in experiment [4] (dark, 72 h, WST-1, mean ± SEM), > 100 µM.
Turning to `c1ccc(-c2ccccn2)nc1` [bipy, 2,2′-bipyridine], the IC50 in experiment [2] (Mus musculus, B16-F10, 72 h) is > 100 µM; in experiment [3], > 100 µM; in experiment [4] (Homo sapiens, HT-29, 72 h) it was > 100 µM; in experiment [5], > 100 µM; in experiment [6], 37.5 ± 0.14 µM.
